Measured values from PubChem BioAssay AID2833 (NMMLSC, 2010).
pEC50: −log10 of the molar value. Activity calls are given as the source filed them.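 Rule for the calls: active = toxic dose over reversal dose above 10, when toxic dose is under 15 µM; inactive = the rest.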

Test system: Jurkat/DNR viability with daunorubicin, trypan blue, 3 d
Experiment: ABCB1-mediated resistance reversal in Jurkat/DNR – cell-based, trypan blue viability, one SAR set, SAR follow-up (AID 2833)
Conditions: for CC50: measured here: toxicity without chemotherapeutic (TD50)
How it was run: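 Dosing: test compound series spanning 1–100 µM, three logs / Material: Daunorubicin-resistant Jurkat/DNR human T-cell line / Input: 100,000 cells per mL / Schedule: 3-day compound exposure with daunorubicin / Evaluation: compound level giving 50% viability loss (CR50) / Detection: trypan blue microscopy counting / Reagent: daunorubicin at a constant, fixed level throughout exposure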

Row | Compound | EC50 | pEC50 | CC50 [µM]
1 | COc1ccc(-c2nn(-c3ccccc3)cc2/C=C/C(=O)N2CCN(c3ccccn3)CC2)cc1 | 9.9 µM (inactive) | – | 15.2
2 | CCCCn1c(O)c(N=Nc2ccccn2)c2ccccc21 | 13.3 µM (inactive) | – | 13.3
3 | N#Cc1ccc(-c2ccc(OCC(=O)NCCc3ccccc3)cc2)cc1 | 43.8 µM (inactive) | – | 21.4
4 | Cc1nc2cc(-c3cccc(F)c3)nn2c(N2CCN(C(=O)c3ccco3)CC2)c1C | – | 5.93 | > 100
5 | CCOC(=O)c1c(NC(=O)CSc2ncccn2)sc2c1CCN(Cc1ccccc1)C2 | 8.81 µM (inactive) | – | 5.1
6 | COC(=O)c1ccc(C(C(=O)NC2CCCCC2)N(Cc2ccccc2)C(=O)Cc2cccs2)cc1 (stereo not given) | 10.3 µM (inactive) | – | 8.81
7 | CCCCN(C)C1=CC2=CC(=C(C#N)C#N)CCC2CC1 (stereo not given) | 12.5 µM (inactive) | – | 15.2

More lines, main results first:

Row | EC50 | pEC50 | Compound | CC50 [µM]
8 | 13.3 µM (inactive) | – | CCOC(=O)c1cccc(NC(=O)c2cnc3ccccc3n2)c1 | 15
9 | 9.67 µM (inactive) | – | O=[N+]([O-])c1ccc(Nc2nc(Cl)nc(NCCO)n2)cc1 | 12.8
10 | 4.72 µM (inactive) | – | CCN(CC)P(=O)(Nc1cccc(C(F)(F)F)c1)c1ccc(N(C)C)cc1NC(=O)c1ccco1 (stereo not given) | 4.54
11 | 17.5 µM (inactive) | – | COc1ccc(/C=N/NC(=O)c2cccnc2)cc1CN1CCN(c2ccc(F)cc2)CC1 | 24.1
12 | 34.5 µM (inactive) | – | CC1=NN(c2ccc([N+](=O)[O-])cc2)C(=O)/C1=C/N(C)C | 34.5
13 | 15.2 µM (inactive) | – | CNc1nc2cc([N+](=O)[O-])c([N+](=O)[O-])cc2nc1NC | 6.2
14 | 29.4 µM (inactive) | – | Cc1cc(C)c(C#N)c(SCc2c(F)cccc2[N+](=O)[O-])n1 | 3.05
15 | 14.6 µM (inactive) | – | O=[N+]([O-])c1ccccc1-c1nc(-c2ccc(Br)o2)no1 | 14.6
